HSF1 activator: HSF-1 activators, primary screen, NIH3T3-HGL cells, MG132 stress, luminescence, single point | hit rate 1.7% among 300,000 | AID 504408, 2011 | activation, % at 9 µM | NIH3T3-HGL HSF-1 luciferase reporter, 8 h; 100% = twice DMSO control signal;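 active = mean replicate activation of at least 50% with a set share of replicates each reaching 50%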;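 also: 0% = median of the neutral control wells and 100% = twice that signal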
HSF1 inh: HSF1 inhibitors in luciferase reporter cells, primary screen, cell-based, NIH3T3, luminescence | NIH3T3-HGL HSE-luciferase, MG132-induced, luminescence 8 h; active compounds read low | activity change, negative = inhibition, % at 7.5 µM (by protocol) | hit rate 0.77% among 300,000;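 active = more than half of replicate wells show activity change below -50%, luminescence cut by over half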;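 also: luciferase reports HSF-1 transcriptional activity via heat shock element; 0% = median of DMSO wells and -100% = zero luminescence signal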
PHOSPHO1 inh: PubChem AID 1565; recombinant PHOSPHO1, absorbance phosphatase assay; inhibition, % at 13.3 µM; hit rate 1.1% among 290,000; in the data active = inhibition above about 60%
Target sequence (Q8TCT1 whole entry, looked up): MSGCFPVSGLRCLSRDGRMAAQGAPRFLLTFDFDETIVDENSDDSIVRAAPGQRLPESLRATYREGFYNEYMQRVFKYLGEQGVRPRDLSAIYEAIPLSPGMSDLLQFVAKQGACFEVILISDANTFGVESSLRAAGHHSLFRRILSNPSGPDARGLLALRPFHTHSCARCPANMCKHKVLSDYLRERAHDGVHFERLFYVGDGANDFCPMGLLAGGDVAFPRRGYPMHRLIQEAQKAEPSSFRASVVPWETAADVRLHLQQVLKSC
ALR inh: inhibitors of human ALR sulfhydryl oxidase, primary screen, biochemical, H2O2 detection, HRP-luminol luminescence, single point | inhibition, % (concentration not given with the values) | hit rate 3.8% among 290,000 | FAD-linked sulfhydryl oxidase ALR (Homo sapiens), P55789 | purified ALR, DTT oxidation;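 active = mean replicate inhibition above about 79%, with every replicate also reaching it, limit read from the data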
Target sequence (P55789 whole entry, looked up): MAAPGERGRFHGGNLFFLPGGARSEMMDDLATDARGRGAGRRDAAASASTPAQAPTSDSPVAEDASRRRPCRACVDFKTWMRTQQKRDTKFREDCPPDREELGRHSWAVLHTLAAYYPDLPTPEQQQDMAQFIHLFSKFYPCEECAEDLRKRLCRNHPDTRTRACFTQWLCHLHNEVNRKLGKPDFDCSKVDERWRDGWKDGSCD
core dimer inh: inhibitors of HCV core protein dimerization, primary screen, biochemical, TR-FRET, high-throughput; TR-FRET GST/Flag-core106 dimerization, 1536-well; inhibition, % at 5 µM; hit rate 0.33% among 300,000; AID 1899, 2009;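 active = inhibition above the mean of all tested compounds plus 3 SD, set per screening campaign, cut at about 45% in these data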
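Material: Tagged HCV core106 pair (GST and Flag) | Amount: GST-core106 13.5 nM, Flag-core106 17 nM | Medium: KF-containing HEPES buffer, pH 7.45, DTT, CHAPS, BSA | Reagent: Eu donor and XL665 acceptor anti-tag antibodies | Schedule: 4 h at 22.5 °C | Technique: Time-resolved FRET, ex 340 nm, em 617 and 671 nm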
AI-2 QS modul: Vibrio harveyi AI-2 quorum sensing modulators, primary screen, JMH597 strain, luminescence/OD600 ratio; hit rate 0.4% among 300,000; activity change, % at 7.5 µM; AID 2094, 2009; Vibrio harveyi JMH597 AI-2 luminescence/OD600 ratio, 9 h; active compounds read low; strain lacks LuxN and CqsS sensors; 0 = neutral-control median; in the data active = activity change below about -75%, passing the limit was not always enough;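 also: luminescence divided by OD600 gain over 9 h not by final OD600 alone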
Numbers without * were called inactive; · = not tested or not shown. Sampled rows, rich in hits. Any-hit rate of the full collection: about 6.8%.

SMILES	HSF1 activator	HSF1 inh	PHOSPHO1 inh	ALR inh	core dimer inh	AI-2 QS modul
Cc1cc(C)nc(SCC(=O)Nc2ccc(S(=O)(=O)Nc3onc(C)c3C)cc2)n1	-4	-2	-4	94*	-2	23
CCN(CCCNC(=O)C1CCN(S(=O)(=O)N2CCOCC2)CC1)c1cccc(C)c1	15	12	21	99*	-5	15
COc1ccc(CNC(=O)COC(=O)c2cc(-c3ccc(Cl)s3)nc3ccccc23)cc1	-4	6	6	-16	-9	-1
Cc1ccc(NC2=C/C(=N\S(=O)(=O)c3cccs3)c3ccccc3C2=O)c(C)c1	-95	-95*	29	-34	52*	29
Brc1ccc2c(c1)OCCOCCOc1cc(Br)ccc1OCCOCCOCCO2	-10	-9	-21	-9	4	-2
CCOC(=O)c1oc2ccccc2c1CN1CCN(c2ccccc2)CC1	10	4	-34	94*	3	8
CCOc1cc(NC(=S)NCC2CCCO2)c(OCC)cc1NC(=O)c1cccc(F)c1 (stereo not drawn)	-1	-1	10	·	0	23
c1ccc(NCC2OCc3ccccc3CO2)cc1	31	15	-14	98*	-10	26
COc1cc2c(cc1OC)C1(Nc3c-2c(Cc2ccccc2)nn3-c2ccccc2)C(=O)Nc2ccccc21 (stereo not drawn)	13	0	-18	1	58*	24
O=C(O)c1cccc(Nc2ccnc(Nc3cccc(C(=O)O)c3)n2)c1	-60	-55*	27	·	-1	0
COc1ccc2cnnc(SCC(=O)Nc3ccc(C(C)=O)cc3)c2c1OC	2	1	-10	74	3	-2
Cc1ccsc1/C=N/N1CCN(c2ccccc2)CC1	13	7	32	13	0	20
CC1(C)CC(CCN)(Cc2ccccc2Cl)CCO1 (stereo not drawn)	60*	15	16	·	-2	8
COC(=O)CC1(C(=O)OC)Oc2ccccc2C(=O)N1c1ccc(F)cc1F (stereo not drawn)	-2	-2	·	-5	-3	27
NNS(=O)(=O)c1ccc2c(c1)Cc1cc(S(=O)(=O)NN)ccc1-2	6	-7	47	99*	3	36
CC1(C(=O)CSc2ncn[nH]2)CCC(=O)O1 (stereo not drawn)	·	·	93*	10	1	14
COc1ccc(CCNC(=O)CN(c2ccccc2OC)S(C)(=O)=O)cc1OC	-2	-4	2	-1	-4	5
CCn1c(C)nc2cc(C(=O)N/N=C/c3cccc(O)c3O)ccc21	2	7	32	99*	-5	-12
O=C1/C(=C\c2ccc(Br)o2)Cc2ccccc21	59*	16	3	-17	-21	5
CC(=O)N1CCc2cc(S(=O)(=O)CCC(=O)NCCc3ccc(Cl)cc3)ccc21	4	7	65*	-1	-2	8
CCCCOC(=O)CSC1=C(C#N)C(c2ccccc2OCC)C(C#N)C(=O)N1 (stereo not drawn)	-8	7	36	18	3	-12
O=C(Nc1nccs1)c1ccc(Br)o1	14	1	6	-2	7	6
CCOC(=O)C1CCN(C(=O)Cn2c(=O)oc3cc(S(=O)(=O)N4CCCC4)ccc32)CC1	5	1	36	-3	0	13
COc1cc(-c2nnc3sc(-c4ccco4)nn23)cc(OC)c1OC	34	1	9	98*	6	15
COc1ccccc1-c1nnc2n1N=C(c1ccc(O)c(O)c1)CS2	-17	-14	-51	99*	-3	14
SMILES	HSF1 activator	HSF1 inh	PHOSPHO1 inh	ALR inh	core dimer inh	AI-2 QS modul
c1ccc(CCc2ccccc2-c2nc(-c3cccnc3)no2)cc1	-1	4	-14	-4	4	24
CCOc1ccccc1CN1CCNC(=O)C1CC(=O)NCCN1CCOC1=O (stereo not drawn)	-1	-5	15	-7	7	17
Cc1ccccc1NC(=O)c1nc[nH]c1C(=O)NCc1ccccc1	59*	22	-17	-1	1	14
COc1ccc(CCNC(=O)CN2CCOc3ccccc32)cc1OC	0	-1	-14	14	-2	11
CC(C)C(c1nnnn1C1CCCC1)N1c2ccccc2CC1C (stereo not drawn)	25	7	7	99*	0	3
CCN1CCCc2cc(CN(CCN3CCOCC3)C(=S)Nc3ccc(C)cc3)ccc21	7	10	-20	99*	-35	28
COc1ccc(NC(=O)COc2cc(C)cc(C)c2)cc1S(=O)(=O)N1CCCCC1	-23	-7	·	·	1	11
COc1cc2cccc(OC)c(=O)c2c(O)c1OC	7	7	-7	·	-24	-3
Cc1cc(=O)n2[nH]cnc2n1	11	-6	4	-2	-8	26
COc1ccc(-c2cc(-c3n[nH]c(=S)n3-c3cccc4ccccc34)[nH]n2)cc1	-2	-5	-10	32	12	49
c1ccc(CSc2ncnc3c2cnn3-c2ccccc2)cc1	-68	-59*	11	-2	0	-9
C/C=C\C=C/C(=O)Nc1cccc(C2=NOC3(C2)C[C@@H](C(N)=O)N(C(=O)c2ccccc2)C3)c1 (stereo partly drawn)	·	5	35	28	21	16
COc1cc(C(=O)ON=C2C=C(C)C(=O)C(C)=C2)cc(OC)c1OC	37	7	4	57	-8	11
Cc1ccc(C(=O)NCC(=O)OC(C)C(=O)Nc2ccc(N(C)C)cc2)s1 (stereo not drawn)	-21	-9	28	99*	-5	10
CC(C)(C)c1ccc(-n2ncc3c2CCCC3NC(=O)C2=NNC(=O)CC2)cc1 (stereo not drawn)	-5	3	21	-1	1	44
Cc1ccc(-c2nc(=S)c3c(n2Cc2ccco2)CC(C)(C)OC3)cc1	12	9	-72	97*	43	10
CCOC(=O)c1[nH]c(C)c(C(=O)Nc2ccc(F)cc2)c1C	57*	25	-23	-1	-1	10
COc1ccc2cc(/C=N/NC(=O)CN(c3ccccc3)S(=O)(=O)c3ccccc3)c(Cl)nc2c1	8	2	-8	-1	16	8
COc1ccc(NC2CCCN(C(=O)c3ccc4nccnc4c3)C2)cc1OC (stereo not drawn)	-4	-2	47	96*	-11	10
